{"source": "ChEMBL document CHEMBL1275561", "about": "“In vitro activities of doripenem, a new broad-spectrum carbapenem, against recently collected clinical anaerobic isolates, with emphasis on the Bacteroides fragilis group” (2008)", "type_in_all_cases": "functional", "key": {"Bacteroides fragilis": {"tested_on": "Bacteroides fragilis", "assay": "Antimicrobial activity against Bacteroides fragilis assessed as resistant isolates by agar dilution method", "method_in_brief": "(§1)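 CLSI agar dilution on enriched brucella agar (5% lysed defibrinated sheep blood, 1 μg/ml vitamin K1), plates made on test day. Log-phase inocula adjusted to 0.5 McFarland; about 10^5 CFU/spot by Steers replicator. Incubated anaerobically at 37°C for 48 h. MIC was the lowest concentration giving a marked change in growth versus the drug-free control plate. Resistance rates used CLSI anaerobe breakpoints. Controls were B. fragilis ATCC 25285 and B. thetaiotaomicron ATCC 29741.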"}, "Peptostreptococcus sp.": {"tested_on": "Peptostreptococcus sp.", "assay": "Antimicrobial activity against Peptostreptococcus sp. by agar dilution method in presence of beta-lactamase inhibitor Tazobactam", "method_in_brief": "(§2)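 Log-phase isolates were adjusted to 0.5 McFarland, and about 10^5 CFU/spot was delivered by Steers replicator. Plates were incubated anaerobically at 37°C for 48 h. MIC was the lowest concentration giving a marked growth change versus the control plate. Eubacterium lentum ATCC 43055 was the QC strain, with repeats when out of range.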"}, "Bacteroides nordii": {"tested_on": "Bacteroides nordii", "assay": "Antimicrobial activity against Bacteroides nordii assessed as resistant isolates by agar dilution method", "method_in_brief": "as §1"}, "Propionibacterium [1]": {"tested_on": "Propionibacterium", "assay": "Antimicrobial activity against Propionibacterium sp. by agar dilution method in presence of beta-lactamase inhibitor Tazobactam", "method_in_brief": "as §2"}, "Parabacteroides merdae": {"tested_on": "Parabacteroides merdae", "assay": "Antimicrobial activity against Bacteroides merdae assessed as resistant isolates by agar dilution method", "method_in_brief": "as §1"}, "[Clostridium] innocuum": {"tested_on": "[Clostridium] innocuum", "assay": "Antimicrobial activity against Clostridium innocuum assessed as resistant isolates by agar dilution method", "settings": "pooled result: one value given for 4 cell lines, strains, targets or settings"}, "Cutibacterium acnes [2]": {"tested_on": "Cutibacterium acnes", "assay": "Antimicrobial activity against Propionibacterium acnes by agar dilution method in presence of beta-lactamase inhibitor Tazobactam", "method_in_brief": "as §2"}, "Bacteroides ovatus": {"tested_on": "Bacteroides ovatus", "assay": "Antimicrobial activity against Bacteroides ovatus assessed as resistant isolates by agar dilution method", "method_in_brief": "as §1"}, "Propionibacterium [3]": {"tested_on": "Propionibacterium", "assay": "Antimicrobial activity against Propionibacterium sp. assessed as resistant isolates by agar dilution method", "method_in_brief": "(§3)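 Agar dilution following CLSI on brucella agar with 5% lysed defibrinated sheep blood and 1 μg/ml vitamin K1, plates made on test day. Log-phase cells at 0.5 McFarland, about 10^5 CFU/spot by Steers replicator, 48 h anaerobic at 37°C. MIC read as the lowest concentration causing a marked growth change versus control. Resistance counted by CLSI anaerobe breakpoints. Eubacterium lentum ATCC 43055 served as control.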"}, "Bacteroides uniformis": {"tested_on": "Bacteroides uniformis", "assay": "Antimicrobial activity against Bacteroides uniformis assessed as resistant isolates by agar dilution method", "method_in_brief": "as §1"}, "Phocaeicola vulgatus": {"tested_on": "Phocaeicola vulgatus", "assay": "Antimicrobial activity against Bacteroides vulgatus assessed as resistant isolates by agar dilution method", "method_in_brief": "as §1"}, "Cutibacterium acnes [4]": {"tested_on": "Cutibacterium acnes", "assay": "Antimicrobial activity against Propionibacterium acnes assessed as resistant isolates by agar dilution method", "method_in_brief": "as §3"}, "[5]": {"tested_on": "Bacteroides thetaiotaomicron", "assay": "Antimicrobial activity against Bacteroides thetaiotaomicron assessed as resistant isolates by agar dilution method", "method_in_brief": "as §1"}, "[6]": {"tested_on": "Peptoniphilus asaccharolyticus", "assay": "Antimicrobial activity against Peptoniphilus asaccharolyticus assessed as resistant isolates by agar dilution method", "settings": "pooled result: one value given for 4 cell lines, strains, targets or settings", "method_in_brief": "as §3"}, "Parvimonas micra": {"tested_on": "Parvimonas micra", "assay": "Antimicrobial activity against Micromonas micros by agar dilution method in presence of beta-lactamase inhibitor Tazobactam", "method_in_brief": "(§4)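 Gram-positive anaerobes were tested by CLSI agar dilution on brucella agar enriched with 5% lysed defibrinated sheep blood and 1 μg/ml vitamin K1. Inoculum was log-phase growth at 0.5 McFarland, about 10^5 CFU/spot by replicator. Incubation was anaerobic, 37°C, 48 h. MIC was the lowest concentration with a marked growth change versus the drug-free plate. Eubacterium lentum ATCC 43055 was the control, and tests were repeated if it fell outside the CLSI range.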"}, "Anaerococcus prevotii": {"tested_on": "Anaerococcus prevotii", "assay": "Antimicrobial activity against Anaerococcus prevotii by agar dilution method in presence of beta-lactamase inhibitor Tazobactam", "method_in_brief": "as §4"}, "Bacteroides caccae": {"tested_on": "Bacteroides caccae", "assay": "Antimicrobial activity against Bacteroides caccae assessed as resistant isolates by agar dilution method", "method_in_brief": "as §1"}, "[7]": {"tested_on": "Peptoniphilus asaccharolyticus", "assay": "Antimicrobial activity against Peptoniphilus asaccharolyticus by agar dilution method in presence of beta-lactamase inhibitor Tazobactam", "method_in_brief": "as §4"}, "Finegoldia magna [8]": {"tested_on": "Finegoldia magna", "assay": "Antimicrobial activity against Finegoldia magna assessed as resistant isolates by agar dilution method", "method_in_brief": "as §3"}, "Bacteroides eggerthii": {"tested_on": "Bacteroides eggerthii", "assay": "Antimicrobial activity against Bacteroides eggerthii assessed as resistant isolates by agar dilution method", "method_in_brief": "as §1"}, "[9]": {"tested_on": "Parabacteroides distasonis", "assay": "Antimicrobial activity against Bacteroides distasonis assessed as resistant isolates by agar dilution method", "method_in_brief": "as §1"}, "Clostridioides difficile [10]": {"tested_on": "Clostridioides difficile", "assay": "Antimicrobial activity against Clostridium difficile by agar dilution method in presence of beta-lactamase inhibitor Tazobactam", "method_in_brief": "as §4"}, "Finegoldia magna [11]": {"tested_on": "Finegoldia magna", "assay": "Antimicrobial activity against Finegoldia magna by agar dilution method in presence of beta-lactamase inhibitor Tazobactam", "method_in_brief": "as §4"}, "Cutibacterium acnes [12]": {"tested_on": "Cutibacterium acnes", "assay": "Antimicrobial activity against Propionibacterium acnes by agar dilution method in presence of beta-lactamase inhibitor Sulbactam", "method_in_brief": "as §2"}, "Finegoldia magna [13]": {"tested_on": "Finegoldia magna", "assay": "Antimicrobial activity against Finegoldia magna by agar dilution method in presence of beta-lactamase inhibitor Sulbactam", "method_in_brief": "as §4"}, "Clostridioides difficile [14]": {"tested_on": "Clostridioides difficile", "assay": "Antimicrobial activity against Clostridium difficile by agar dilution method in presence of beta-lactamase inhibitor Sulbactam", "method_in_brief": "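MICs by CLSI agar dilution on enriched brucella agar (5% lysed defibrinated sheep blood, 1 μg/ml vitamin K1). Log-phase inoculum at 0.5 McFarland, about 10^5 CFU/spot by replicator. Plates held anaerobically at 37°C for 48 h. Endpoint was the lowest concentration giving a marked change in growth against the control plate. Eubacterium lentum ATCC 43055 was the control.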"}, "[15]": {"settings": "Cutibacterium acnes, read-out: MIC"}, "[16]": {"settings": "Finegoldia magna, read-out: MIC"}}, "note": "Where “and” joins values, the source holds several entries; their conditions need not be identical. Equal values may be shown once.", "data": [{"smiles": "CCN1CCN(C(=O)N[C@@H](C(=O)N[C@@H]2C(=O)N3[C@@H]2SC(C)(C)[C@@H]3C(=O)O)c2ccccc2)C(=O)C1=O", "note": "[PIPERACILLIN]", "values": [{"measurement": "Activity", "setting": "Bacteroides fragilis", "result": 1, "unit": "%"}, {"measurement": "MIC", "setting": "Peptostreptococcus sp.", "result": 0.5, "unit": "µg/mL"}, {"measurement": "MIC", "setting": "Peptostreptococcus sp.; Peptostreptococcus sp., read-out: MIC", "result": 0.5, "unit": "µg/mL"}, {"measurement": "Activity", "setting": "Bacteroides nordii", "result": 0, "unit": "%"}, {"measurement": "MIC", "setting": "Propionibacterium [1]", "result": "0.25 µg/mL and 0.5 µg/mL"}, {"measurement": "MIC", "setting": "Propionibacterium [1]; Propionibacterium, read-out: MIC", "result": 0.25, "unit": "µg/mL"}, {"measurement": "Activity", "setting": "Parabacteroides merdae", "result": 0, "unit": "%"}, {"measurement": "Activity", "setting": "[Clostridium] innocuum", "result": 5.6, "unit": "%"}, {"measurement": "MIC", "setting": "Cutibacterium acnes [2]", "result": "0.25 µg/mL and 0.5 µg/mL"}, {"measurement": "MIC", "setting": "Cutibacterium acnes [2]; [15]", "result": 0.25, "unit": "µg/mL"}, {"measurement": "Activity", "setting": "Bacteroides ovatus", "result": 0, "unit": "%"}, {"measurement": "Activity", "setting": "Propionibacterium [3]", "result": 0, "unit": "%"}, {"measurement": "Activity", "setting": "Bacteroides uniformis", "result": 0, "unit": "%"}, {"measurement": "Activity", "setting": "Phocaeicola vulgatus", "result": 0, "unit": "%"}, {"measurement": "Activity", "setting": "Cutibacterium acnes [4]", "result": 0, "unit": "%"}, {"measurement": "Activity", "setting": "[5]", "result": 1.3, "unit": "%"}, {"measurement": "Activity", "setting": "[6]", "result": 0, "unit": "%"}, {"measurement": "MIC", "setting": "Parvimonas micra", "result": 0.5, "unit": "µg/mL"}, {"measurement": "MIC", "setting": "Parvimonas micra; Parvimonas micra, read-out: MIC", "result": 0.5, "unit": "µg/mL"}, {"measurement": "MIC", "setting": "Anaerococcus prevotii", "result": 0.5, "unit": "µg/mL"}, {"measurement": "MIC", "setting": "Anaerococcus prevotii; Anaerococcus prevotii, read-out: MIC", "result": 0.5, "unit": "µg/mL"}, {"measurement": "Activity", "setting": "Bacteroides caccae", "result": 0, "unit": "%"}, {"measurement": "MIC", "setting": "[7]", "result": 0.5, "unit": "µg/mL"}, {"measurement": "MIC", "setting": "[7]; Peptoniphilus asaccharolyticus, read-out: MIC", "result": 0.5, "unit": "µg/mL"}, {"measurement": "Activity", "setting": "Finegoldia magna [8]", "result": 0, "unit": "%"}, {"measurement": "Activity", "setting": "Bacteroides eggerthii", "result": 0, "unit": "%"}, {"measurement": "Activity", "setting": "[9]", "result": 0, "unit": "%"}, {"measurement": "MIC", "setting": "Clostridioides difficile [10]", "result": 2, "unit": "µg/mL"}, {"measurement": "MIC", "setting": "Finegoldia magna [11]", "result": 0.5, "unit": "µg/mL"}, {"measurement": "MIC", "setting": "Finegoldia magna [11]; [16]", "result": 0.5, "unit": "µg/mL"}]}, {"smiles": "CC1(C)S[C@@H]2[C@H](NC(=O)[C@H](N)c3ccccc3)C(=O)N2[C@H]1C(=O)O", "note": "[AMPICILLIN]", "values": [{"measurement": "Activity", "setting": "Bacteroides fragilis", "result": 4.5, "unit": "%"}, {"measurement": "Activity", "setting": "Bacteroides nordii", "result": 0, "unit": "%"}, {"measurement": "Activity", "setting": "Parabacteroides merdae", "result": 0, "unit": "%"}, {"measurement": "Activity", "setting": "[Clostridium] innocuum", "result": 5.6, "unit": "%"}, {"measurement": "Activity", "setting": "Bacteroides ovatus", "result": 11.4, "unit": "%"}, {"measurement": "Activity", "setting": "Propionibacterium [3]", "result": 0, "unit": "%"}, {"measurement": "Activity", "setting": "Bacteroides uniformis", "result": 0, "unit": "%"}, {"measurement": "Activity", "setting": "Phocaeicola vulgatus", "result": 0, "unit": "%"}, {"measurement": "MIC", "setting": "Cutibacterium acnes [12]", "result": "0.25 µg/mL and 0.5 µg/mL"}, {"measurement": "MIC", "setting": "Cutibacterium acnes [12]; [15]", "result": 0.25, "unit": "µg/mL"}, {"measurement": "Activity", "setting": "Cutibacterium acnes [4]", "result": 0, "unit": "%"}, {"measurement": "Activity", "setting": "[5]", "result": 3.8, "unit": "%"}, {"measurement": "Activity", "setting": "[6]", "result": 0, "unit": "%"}, {"measurement": "Activity", "setting": "Bacteroides caccae", "result": 0, "unit": "%"}, {"measurement": "Activity", "setting": "Finegoldia magna [8]", "result": 0, "unit": "%"}, {"measurement": "Activity", "setting": "Bacteroides eggerthii", "result": 0, "unit": "%"}, {"measurement": "Activity", "setting": "[9]", "result": 6.7, "unit": "%"}, {"measurement": "MIC", "setting": "Finegoldia magna [13]", "result": 2, "unit": "µg/mL"}, {"measurement": "MIC", "setting": "Finegoldia magna [13]; [16]", "result": 2, "unit": "µg/mL"}, {"measurement": "MIC", "setting": "Clostridioides difficile [14]", "result": 4, "unit": "µg/mL"}]}]}
